Experimental data: ChEMBL document CHEMBL1157310, “Cytotoxic oxylipins from a marine sponge Topsentia sp” (2006)
In brackets after ≈: the same amount, converted by molar mass.

Tests used:
Type in all cases: functional
Conditions in all cases: read-out: ED50 (the source's name)
HCT-15 = assay: Cytotoxicity against human HCT15 cells
Procedure, shortened: (§1)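 Human tumour cell lines of stated origin: SK-MEL-2 from skin cancer, XF498 from CNS cancer, HCT 15 from colon cancer.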

SK-OV-3 = assay: Cytotoxicity against human SK-OV-3 cells
XF498 = assay: Cytotoxicity against human XF498 cells; procedure, shortened: as §1
SK-MEL-2 = assay: Cytotoxicity against human SK-MEL-2 cells; procedure, shortened: as §1
A549 = assay: Cytotoxicity against human A549 cells

COc1cccc2c1C(=O)c1c(O)c3c(c(O)c1C2=O)C[C@@](O)(C(=O)CO)C[C@@H]3O[C@H]1C[C@H](N)[C@H](O)[C@H](C)O1 [DOXORUBICIN]
EC50 (HCT-15): 0.06 µg/mL (≈ 0.11 µM)
EC50 (SK-OV-3): 0.13 µg/mL (≈ 0.239 µM)
EC50 (XF498): 0.06 µg/mL (≈ 0.11 µM)
EC50 (SK-MEL-2): 0.04 µg/mL (≈ 0.0736 µM)
EC50 (A549): 0.04 µg/mL (≈ 0.0736 µM)
